According to ChEMBL document CHEMBL4732225, “Identification of a new class of HBV capsid assembly modulator” (Bioorg Med Chem Lett, 2021):

Legend:
[1] = Metabolic stability in human microsomes assessed as intrinsic clearance; format: ADME, Microsome
[2] = Plasma clearance in Sprague-Dawley rat at 5 mg/kg, po or 1.25 mg/kg, iv; format: ADME, organism-based
In short: (§1)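 Sprague-Dawley rats, n = 3. Oral dose 5 mg/kg in 70% PEG400 vehicle; IV dose 1.25 mg/kg in saline vehicle.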

[3] = Volume of distribution at steady state in Sprague-Dawley rat at 5 mg/kg, po or 1.25 mg/kg, iv; format: ADME, organism-based; conditions: in vivo, read-out: Vdss; in short: as §1
[4] = Half life in Beagle dog at […], po or 1 mg/kg, iv; format: ADME, organism-based, Canis lupus familiaris; conditions: in vivo, dose 2.5 mg/kg
[5] = Half life in Sprague-Dawley rat at 5 mg/kg, po or 1.25 mg/kg, iv; format: ADME, organism-based; conditions: in vivo; in short: as §1
[6] = Tmax in Beagle dog at […], po; format: ADME, organism-based, Canis lupus familiaris; conditions: in vivo, dose 2.5 mg/kg
[7] = AUC (0 to infinity) in Sprague-Dawley rat at 5 mg/kg, po; format: ADME, organism-based; parameters: time infinity, route oral, dose 5 mg/kg; conditions: in vivo; in short: as §1
[8] = Cmax in Beagle dog at […], po; format: ADME, organism-based, Canis lupus familiaris; parameters: route oral, dose 2.5 mg/kg; conditions: in vivo
[9] = Tmax in Sprague-Dawley rat at 5 mg/kg, po; format: ADME, organism-based; conditions: in vivo; in short: as §1
[10] = Oral bioavailability in Beagle dog at […]; format: ADME, organism-based, Canis lupus familiaris; conditions: in vivo, dose 2.5 mg/kg
[11] = Cmax in Sprague-Dawley rat at 5 mg/kg, po; format: ADME, organism-based; parameters: route oral, dose 5 mg/kg; conditions: in vivo; in short: as §1
[12] = Ratio of drug level in liver to plasma in Sprague-Dawley rat at 5 mg/kg, po or 1.25 mg/kg, iv; format: ADME, organism-based; conditions: liver and plasma; in short: as §1
[13] = Volume of distribution at steady state in Beagle dog at […], po or 1 mg/kg, iv; format: ADME, organism-based, Canis lupus familiaris; conditions: in vivo, dose 2.5 mg/kg, read-out: Vdss
[14] = Oral bioavailability in Sprague-Dawley rat at 5 mg/kg; format: ADME, organism-based; conditions: in vivo; in short: as §1
[15] = AUC (0 to infinity) in Beagle dog at […], po; format: ADME, organism-based, Canis lupus familiaris; parameters: route oral, time infinity, dose 2.5 mg/kg; conditions: in vivo

C[C@H]1Cc2[nH]nc(-c3cscn3)c2CN1C(=O)Nc1ccc(F)c(Br)c1
CLint scaled [1]: 24 mL/min/kg

C[C@H]1Cc2[nH]nc(-c3cccs3)c2CN1C(=O)Nc1cccc(Cl)c1
CLint scaled [1]: 17 mL/min/kg

C[C@H]1Cc2[nH]nc(-c3cscn3)c2CN1C(=O)Nc1ccc(F)c(C#N)c1
clearance [2]: 30.7 mL/min/kg | Vd [3]: 2.97 L/kg | half-life [4]: 2.17 h | half-life [5]: 2.28 h | Tmax [6]: 1 h | AUC(0-inf) [7]: 1030 ng·h/mL | Cmax [8]: 472 ng/mL | Tmax [9]: 6 h | F [10]: 73% | Cmax [11]: 73 ng/mL | Kp [12]: 17 | Vd [13]: 3 L/kg | bioavailability [14]: 38% | CLint scaled [1]: 13 mL/min/kg | AUC [15]: 1620 ng·h/mL

CC[C@H]1Cc2[nH]nc(-c3ccccc3)c2CN1C(=O)Nc1cccc(Cl)c1
CLint scaled [1]: 22 mL/min/kg

O=C(Nc1cccc(Cl)c1)N1CCc2[nH]nc(-c3nccs3)c2C1
CLint scaled [1]: 53 mL/min/kg

C[C@H]1Cc2[nH]nc(-c3cscn3)c2CN1C(=O)Nc1cccc(Cl)c1
CLint scaled [1]: 20 mL/min/kg

C[C@H]1Cc2[nH]nc(-c3cscn3)c2CN1C(=O)Nc1ccc(F)c(Cl)c1
CLint scaled [1]: 21 mL/min/kg

O=C(Nc1cccc(Cl)c1)N1CCc2[nH]nc(-c3cccs3)c2C1
CLint scaled [1]: 356 mL/min/kg

C[C@@H]1Cc2[nH]nc(-c3ccccc3)c2CN1C(=O)Nc1cccc(Cl)c1
CLint scaled [1]: 43 mL/min/kg

O=C(Nc1cccc(Cl)c1)N1CCc2[nH]nc(-c3cscn3)c2C1
CLint scaled [1]: 33 mL/min/kg

C[C@H]1Cc2[nH]nc(-c3cscn3)c2CN1C(=O)Nc1ccnc(Br)c1F
CLint scaled [1]: 12 mL/min/kg

Cc1cc(NC(=O)N2Cc3c(-c4cscn4)n[nH]c3C[C@@H]2C)ccc1F
CLint scaled [1]: 14 mL/min/kg

O=C(Nc1cccc(Cl)c1)N1CCc2[nH]nc(-c3ccsc3)c2C1
CLint scaled [1]: 160 mL/min/kg

C[C@H]1Cc2[nH]nc(-c3ccccc3)c2CN1C(=O)Nc1cccc(Cl)c1
CLint scaled [1]: 15 mL/min/kg

C[C@H]1Cc2c(c(-c3cccs3)nn2C)CN1C(=O)Nc1cccc(Cl)c1
CLint scaled [1]: 146 mL/min/kg

O=C(Nc1cccc(Cl)c1)N1CCc2[nH]nc(-c3cocn3)c2C1
CLint scaled [1]: 50 mL/min/kg
